Source: PubChem (several laboratories)
ROMK mod – modulators of human ROMK potassium channel; P48048; Tet-inducible ROMK, thallium flux fluorescence; actives lie on both sides; B-score at 10 µM; actives 2% (n = 130,000); AID 1918;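 active = signal ratio slope over the read window, or its plate-corrected B-score, at least 3 SD from the plate mean, either direction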;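 also: B-score of the F/F0 ratio slope over 7 to 12 s after thallium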
Target sequence (P48048 whole entry, looked up): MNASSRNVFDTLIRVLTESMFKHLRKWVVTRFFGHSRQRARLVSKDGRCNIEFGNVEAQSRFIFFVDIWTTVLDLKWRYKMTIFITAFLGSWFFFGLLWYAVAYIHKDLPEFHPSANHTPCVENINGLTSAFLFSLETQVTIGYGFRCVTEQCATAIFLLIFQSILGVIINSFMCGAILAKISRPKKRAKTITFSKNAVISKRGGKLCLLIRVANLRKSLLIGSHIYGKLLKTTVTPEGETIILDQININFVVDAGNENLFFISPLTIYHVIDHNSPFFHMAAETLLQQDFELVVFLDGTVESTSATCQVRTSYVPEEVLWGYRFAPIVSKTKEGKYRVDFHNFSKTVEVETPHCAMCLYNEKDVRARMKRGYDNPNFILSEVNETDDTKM
Biofilm kill mix – mixtures killing C. albicans biofilm; C. albicans biofilm persisters + clotrimazole, fluorescence viability; primary screen in compound mixtures of four per well; inhibition, % at 7.6 µM; actives 0.02% (n = 120,000);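 active = inhibition above 30.3% in the primary screen of four-compound pools, then above 30% when the compound was retested; inconclusive = passed the primary limit but could not be retested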;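 also: compounds exposed to preformed 24 h biofilms for 48 h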
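Test system: C. albicans biofilms. Buffer or medium: RPMI/MOPS medium, pH 7.0. Timing: 48 h compound exposure at 37 °C. Technique: Alamar Blue fluorescence. Evaluation: percent inhibition of biofilm viability.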
Pf gamet viab – P. falciparum stage V gametocyte viability inhibition. P. falciparum stage V gametocytes, ATP luminescence, 24 h. inhibition, % at 10.9 µM. actives 0.065% (n = 150,000);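 active = inhibition above the mean plus 3 SD of compounds within the control limits, set per campaign, cut at about 38% in these data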
ROMK retest – retested hit modulating human ROMK potassium channel; shares compounds with ROMK mod; ROMK thallium flux, fluorescence ratio; stronger effect = lower value; normalized thallium flux (F/F0 slope) at 10 µM; actives 54% (n = 3,000); AID 1917;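 active = Flux at 10 µM at least 3 SD below or above vehicle control mean in one or both replicates; inconclusive = no clear call, values can overlap the other calls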
Each line names hits and unclear results; the compound was inactive in the other large screens (follow-up assays come after a bar, where shown). This excerpt belongs to a sample that is enriched for hits.

COC(=O)CNC(=O)C1CC(=O)N(CCc2ccc(F)cc2)C1 (centres undefined)	none (no result: ROMK mod, Biofilm kill mix)
COc1ccc(NC(=O)C(=S)N2CCCC2)cc1	none
Oc1ccc(C[C@@H]2CNCCN2CCc2cccc(F)c2)cc1	none (no result: ROMK mod, Biofilm kill mix)
O=C(NN=C1CCCC1)c1ccc(O)cc1	none (no result: ROMK mod, Biofilm kill mix)
CCCNc1sc(S(=O)(=O)CCC)nc1S(=O)(=O)c1ccc(C)cc1	none
O=C(N/N=C/c1ccccc1C(=O)O)c1ccccc1Br	none
O=C(NCc1ccccc1)N1CCNCC1	none (no result: ROMK mod, Biofilm kill mix)
COc1ccc(-n2cccc2/C=C/[N+](=O)[O-])cc1	ROMK mod -5.5 | ROMK retest 0.041
O=C(OCC(=O)N1N=C(c2ccc(Cl)cc2)CC1c1ccco1)c1ccco1 (centres undefined)	none
CCCCCCCCCCCCCCCCn1cc[n+](CC(C)=O)c1	ROMK mod -4.9 (no result: Pf gamet viab) | ROMK retest 0.063
O=C(NCc1cccnc1)/C(=C\c1ccc(-c2cccc(Cl)c2)o1)S(=O)(=O)c1ccccc1	ROMK mod -4.8 (no result: Pf gamet viab) | ROMK retest 0.05
COc1ccc(-c2cnc(SCC(=O)Nc3ccc4c(c3)OCO4)n2Cc2ccco2)cc1	none (no result: Biofilm kill mix, Pf gamet viab)
Cc1cc(C(=O)N2CCCC(C(=O)c3ccc4ccccc4c3)C2)n(C)n1 (centres undefined)	none
Cc1ccc(-c2csc3ncnc(N4CCc5ccccc5C4)c23)cc1	none (no result: ROMK mod, Pf gamet viab)
CCOc1cc(-c2cc(-c3ccc(C)cc3)nc(N)c2C#N)ccc1O	none (no result: Biofilm kill mix)
OCC(Cc1ccccc1)Nc1c2ccccc2nc2ccccc12 (centres undefined)	ROMK mod -6.4 (no result: Pf gamet viab) | ROMK retest 0.041
COC(=O)CCC(=O)Nc1sc2c(c1C#N)CCCC2	ROMK mod 5.9 (no result: Biofilm kill mix) | ROMK retest inactive
O=c1cc(C(O)C[N+](=O)[O-])occ1OCc1ccccc1 (centres undefined)	none (no result: ROMK mod, Biofilm kill mix)
O=S(=O)(c1ccc2c(c1)OCCO2)N1CCCN(S(=O)(=O)c2c(F)cccc2F)CC1	none (no result: ROMK mod, Biofilm kill mix)
C[C@@H]1COC(=O)[C@@H](CC(=O)OC(C)(C)C)C/C=C\C[C@@H](CC(=O)N[C@H](CO)Cc2ccccc2)C(=O)N1	none (no result: ROMK mod, Biofilm kill mix)
COC(=O)c1ccc(OC)c(Cn2c(=O)n(C)c(=O)c3ccccc32)c1	none (no result: ROMK mod, Biofilm kill mix)
Cc1ccc(S(=O)(=O)CC(CN2CCCCC2)N2CCCCC2)cc1 (centres undefined)	none
O=C(Nc1ccc(S(=O)(=O)Nc2nccs2)cc1)c1cc(-c2ccccc2Cl)nc2ccccc12	ROMK mod 4.2 (no result: Biofilm kill mix, Pf gamet viab) | ROMK retest inactive
O=c1cc(-c2ccc(O)cc2)oc2ccc(O)cc12	ROMK mod 2.5 | ROMK retest inactive
COc1ccc(OCC(=O)N/N=C(\C)c2cccs2)cc1	none (no result: ROMK mod)
CCCc1[nH]nc2c1C(c1ccoc1)C(C#N)=C(N)O2 (centres undefined)	ROMK mod -3.7 | ROMK retest 0.052
C[C@H](NC(=O)c1ccccc1Cl)C(=O)NCc1cccs1	none
CSc1nnc(C)c(=O)n1COC(=O)COc1ccc(Cl)cc1Cl	none
CC(CNC(=O)CCc1nnc(CCC2CCCCC2)o1)c1ccccc1 (centres undefined)	none
COc1ccc(C2CC(=O)N(CCCN(C)CCc3ccc(OC)c(OC)c3)C2)cc1 (centres undefined)	none (no result: ROMK mod, Pf gamet viab)
CCn1cc(S(=O)(=O)N2CCN(Cc3ccc(F)cc3)CC2)cn1	ROMK mod -23 | ROMK retest inactive
S=C(NCCc1ccccc1)N1CCN(C23CC4CC(CC(C4)C2)C3)CC1	ROMK mod -7.9 | ROMK retest inconclusive
COc1ccc(NS(=O)(=O)c2cc(NC(=O)c3cccnc3Cl)ccc2N2CCCC2)cc1	none (no result: ROMK mod)
Cc1ccc(C(C(=O)NC2CCCCC2)N(Cc2ccco2)C(=O)Cc2c[nH]c3ccccc23)o1 (centres undefined)	none (no result: ROMK mod, Biofilm kill mix) | ROMK retest inconclusive
CCOc1cc(/C=C(\C#N)c2[nH]nc(N)c2C#N)ccc1O	ROMK mod 4.8 (no result: Biofilm kill mix) | ROMK retest inactive
NC(=O)c1cccc(N=Cc2cc(Cl)cc(Cl)c2O)c1	none
COc1ccccc1Nc1ncnc2nc[nH]c12	ROMK mod 4 (no result: Biofilm kill mix, Pf gamet viab) | ROMK retest inactive
CC(C)/C=C/CN1CCCC(N2CCN(c3cccc(Cl)c3)CC2)C1 (centres undefined)	none (no result: ROMK mod, Biofilm kill mix)
Cc1ccc(CN2CCNC(=O)C2CC(=O)NCC(F)(F)F)o1 (centres undefined)	none
O=C(O)c1ccc(N/N=C2/CCCc3ccccc32)cc1	none (no result: ROMK mod)
CCOc1ccc(-n2c(SCC(=O)c3c(N)n(C)c(=O)n(C)c3=O)nnc2-c2cccnc2)cc1	none (no result: ROMK mod)
O=C(O)c1cccnc1SC1CC(=O)N(c2ccccc2)C1=O (centres undefined)	none
Cc1ccc(C(=O)NC(C#N)=C(Cl)Cl)cc1	none | ROMK retest 0.061
O=C1c2cccc3c(N4CCCCC4)ccc(c23)C(=O)N1c1ccc(O)cc1	ROMK mod -3.1 | ROMK retest 0.051
CCC(=O)N1CC(C)C(=O)Nc2ccccc21 (centres undefined)	none (no result: Biofilm kill mix)
